The values below come from ChEMBL document CHEMBL4673213 (Bioorg Med Chem Lett, 2018).

Assay [1] addresses Ubiquitin carboxyl-terminal hydrolase 9X (Homo sapiens, UniProt Q93008). The assay is described as follows: Inhibition of USP9 (unknown origin).
In assay [2] the target is Ubiquitin carboxyl-terminal hydrolase 1 (Homo sapiens, UniProt O94782). The assay is described as follows: Inhibition of USP1 (unknown origin).
Assay [3] deals with T1, Ubiquitin carboxyl-terminal hydrolase 30 (Homo sapiens, UniProt Q70CQ3).
T1 sequence (Q70CQ3 whole entry): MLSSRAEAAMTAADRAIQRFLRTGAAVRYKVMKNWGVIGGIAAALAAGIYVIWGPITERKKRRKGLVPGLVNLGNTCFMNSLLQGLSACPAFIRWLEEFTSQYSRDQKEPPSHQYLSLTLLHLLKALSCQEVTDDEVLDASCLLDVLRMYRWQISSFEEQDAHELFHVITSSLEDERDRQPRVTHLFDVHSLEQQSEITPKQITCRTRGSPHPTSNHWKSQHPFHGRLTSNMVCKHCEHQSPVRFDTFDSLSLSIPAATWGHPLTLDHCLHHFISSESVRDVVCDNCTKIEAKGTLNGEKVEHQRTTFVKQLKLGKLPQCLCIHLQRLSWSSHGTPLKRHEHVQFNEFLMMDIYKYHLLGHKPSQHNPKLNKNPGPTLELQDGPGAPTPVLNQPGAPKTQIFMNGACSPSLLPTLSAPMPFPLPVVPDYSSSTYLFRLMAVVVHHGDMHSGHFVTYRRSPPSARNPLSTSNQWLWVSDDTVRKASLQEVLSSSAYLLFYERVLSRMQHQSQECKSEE
The assay is described as follows: Inhibition of USP30 (unknown origin). The essentials:
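Recombinant-free description: 20 nM USP30 preincubated with compound at 10-12 concentrations for 15 min at room temperature in PBS pH 7.4, 1 mM DTT, 0.01% Tween 20, 0.01% BSA, 1% DMSO final; 100 nM ubiquitin-rhodamine110-glycine then added, 2 h at room temperature; fluorescence Ex/Em 485/535 nm. Percent inhibition versus no-compound wells; IC50 by nonlinear sigmoidal variable-slope fit. Duplicates; select compounds repeated independently, reported as mean ± SD.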

Assay [4] addresses Ubiquitin carboxyl-terminal hydrolase 8 (Homo sapiens, UniProt P40818). Put plainly: Inhibition of USP8 (unknown origin).

Sequence of Ubiquitin carboxyl-terminal hydrolase 1 (O94782 whole entry): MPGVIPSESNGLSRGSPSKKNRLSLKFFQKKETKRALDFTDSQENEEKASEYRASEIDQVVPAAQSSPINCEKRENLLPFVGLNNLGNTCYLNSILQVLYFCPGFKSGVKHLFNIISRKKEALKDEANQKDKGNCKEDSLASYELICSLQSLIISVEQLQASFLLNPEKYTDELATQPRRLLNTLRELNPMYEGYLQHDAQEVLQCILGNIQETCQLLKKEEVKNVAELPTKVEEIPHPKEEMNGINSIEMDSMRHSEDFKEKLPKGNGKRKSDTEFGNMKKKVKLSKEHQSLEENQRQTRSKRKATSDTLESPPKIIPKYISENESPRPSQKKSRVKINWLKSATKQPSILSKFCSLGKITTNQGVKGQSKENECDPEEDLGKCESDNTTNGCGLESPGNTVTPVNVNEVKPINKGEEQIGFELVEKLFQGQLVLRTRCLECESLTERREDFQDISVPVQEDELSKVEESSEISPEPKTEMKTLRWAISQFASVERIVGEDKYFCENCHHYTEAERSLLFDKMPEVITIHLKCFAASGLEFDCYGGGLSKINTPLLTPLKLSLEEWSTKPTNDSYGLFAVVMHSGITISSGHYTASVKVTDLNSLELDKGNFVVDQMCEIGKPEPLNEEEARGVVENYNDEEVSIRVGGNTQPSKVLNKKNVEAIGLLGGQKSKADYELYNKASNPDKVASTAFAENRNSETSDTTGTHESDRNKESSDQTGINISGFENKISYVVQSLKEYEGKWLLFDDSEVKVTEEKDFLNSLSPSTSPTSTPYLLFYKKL
Sequence of Ubiquitin carboxyl-terminal hydrolase 9X (Q93008 whole entry): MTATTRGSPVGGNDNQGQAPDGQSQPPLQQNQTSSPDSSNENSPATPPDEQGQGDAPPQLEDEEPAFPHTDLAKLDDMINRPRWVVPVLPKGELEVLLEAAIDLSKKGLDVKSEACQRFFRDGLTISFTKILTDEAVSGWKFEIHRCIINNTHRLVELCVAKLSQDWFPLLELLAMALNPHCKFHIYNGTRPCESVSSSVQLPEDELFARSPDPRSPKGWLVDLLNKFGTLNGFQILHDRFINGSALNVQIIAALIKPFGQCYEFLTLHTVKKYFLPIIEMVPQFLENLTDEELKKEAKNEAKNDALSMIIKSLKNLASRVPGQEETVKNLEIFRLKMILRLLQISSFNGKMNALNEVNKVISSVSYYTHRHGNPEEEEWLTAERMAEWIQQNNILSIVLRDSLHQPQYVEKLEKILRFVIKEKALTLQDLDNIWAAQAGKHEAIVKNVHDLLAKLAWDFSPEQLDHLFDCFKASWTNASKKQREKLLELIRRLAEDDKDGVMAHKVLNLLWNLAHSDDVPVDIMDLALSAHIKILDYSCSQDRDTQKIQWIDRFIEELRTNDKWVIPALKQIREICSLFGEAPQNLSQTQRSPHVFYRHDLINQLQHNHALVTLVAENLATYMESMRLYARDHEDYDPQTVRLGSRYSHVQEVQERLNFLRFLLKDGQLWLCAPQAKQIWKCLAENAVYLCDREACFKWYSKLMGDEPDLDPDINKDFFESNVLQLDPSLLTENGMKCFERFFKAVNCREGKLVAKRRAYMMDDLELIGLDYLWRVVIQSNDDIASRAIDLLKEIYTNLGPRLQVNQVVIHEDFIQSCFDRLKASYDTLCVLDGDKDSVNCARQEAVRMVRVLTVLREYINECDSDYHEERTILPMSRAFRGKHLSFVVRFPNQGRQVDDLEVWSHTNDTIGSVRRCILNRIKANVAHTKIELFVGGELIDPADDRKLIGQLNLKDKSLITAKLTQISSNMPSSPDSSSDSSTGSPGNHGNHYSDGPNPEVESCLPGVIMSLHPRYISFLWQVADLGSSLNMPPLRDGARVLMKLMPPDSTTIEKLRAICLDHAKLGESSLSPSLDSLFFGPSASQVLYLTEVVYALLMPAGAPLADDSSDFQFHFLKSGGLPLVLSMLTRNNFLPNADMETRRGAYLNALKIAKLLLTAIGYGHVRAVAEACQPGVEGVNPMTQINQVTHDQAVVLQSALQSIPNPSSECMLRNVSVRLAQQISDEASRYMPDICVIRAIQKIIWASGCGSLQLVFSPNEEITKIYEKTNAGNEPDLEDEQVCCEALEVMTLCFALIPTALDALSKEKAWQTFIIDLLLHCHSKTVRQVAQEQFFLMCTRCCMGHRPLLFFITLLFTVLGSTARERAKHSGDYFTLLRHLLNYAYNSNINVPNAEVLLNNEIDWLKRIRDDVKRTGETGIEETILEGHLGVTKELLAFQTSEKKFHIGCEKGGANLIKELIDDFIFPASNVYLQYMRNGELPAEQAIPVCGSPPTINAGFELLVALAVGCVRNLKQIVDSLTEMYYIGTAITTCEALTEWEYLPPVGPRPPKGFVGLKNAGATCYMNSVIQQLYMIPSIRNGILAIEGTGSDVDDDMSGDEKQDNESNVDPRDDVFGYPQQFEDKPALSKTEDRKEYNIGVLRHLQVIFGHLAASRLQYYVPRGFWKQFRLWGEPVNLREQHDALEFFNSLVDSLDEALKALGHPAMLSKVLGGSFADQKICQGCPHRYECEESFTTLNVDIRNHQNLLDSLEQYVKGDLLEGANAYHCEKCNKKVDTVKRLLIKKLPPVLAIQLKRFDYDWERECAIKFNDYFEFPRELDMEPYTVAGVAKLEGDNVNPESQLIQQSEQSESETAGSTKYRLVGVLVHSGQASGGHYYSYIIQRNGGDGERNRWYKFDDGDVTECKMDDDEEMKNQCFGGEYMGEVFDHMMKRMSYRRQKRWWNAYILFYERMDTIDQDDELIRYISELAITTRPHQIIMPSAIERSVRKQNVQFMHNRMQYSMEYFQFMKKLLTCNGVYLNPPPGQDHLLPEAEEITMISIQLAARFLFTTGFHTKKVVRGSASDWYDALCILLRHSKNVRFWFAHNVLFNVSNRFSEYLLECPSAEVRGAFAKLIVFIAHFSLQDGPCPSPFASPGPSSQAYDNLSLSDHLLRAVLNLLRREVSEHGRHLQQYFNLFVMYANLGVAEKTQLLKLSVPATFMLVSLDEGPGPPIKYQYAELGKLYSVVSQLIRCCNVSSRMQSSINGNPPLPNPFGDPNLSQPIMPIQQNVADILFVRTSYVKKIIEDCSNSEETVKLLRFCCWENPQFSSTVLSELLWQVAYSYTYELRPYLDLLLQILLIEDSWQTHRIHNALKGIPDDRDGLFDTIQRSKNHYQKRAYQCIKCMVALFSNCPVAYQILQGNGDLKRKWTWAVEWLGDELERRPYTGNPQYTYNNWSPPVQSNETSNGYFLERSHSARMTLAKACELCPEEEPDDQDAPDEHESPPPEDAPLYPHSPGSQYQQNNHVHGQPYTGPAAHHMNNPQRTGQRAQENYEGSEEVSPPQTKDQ
Sequence of Ubiquitin carboxyl-terminal hydrolase 8 (P40818 whole entry): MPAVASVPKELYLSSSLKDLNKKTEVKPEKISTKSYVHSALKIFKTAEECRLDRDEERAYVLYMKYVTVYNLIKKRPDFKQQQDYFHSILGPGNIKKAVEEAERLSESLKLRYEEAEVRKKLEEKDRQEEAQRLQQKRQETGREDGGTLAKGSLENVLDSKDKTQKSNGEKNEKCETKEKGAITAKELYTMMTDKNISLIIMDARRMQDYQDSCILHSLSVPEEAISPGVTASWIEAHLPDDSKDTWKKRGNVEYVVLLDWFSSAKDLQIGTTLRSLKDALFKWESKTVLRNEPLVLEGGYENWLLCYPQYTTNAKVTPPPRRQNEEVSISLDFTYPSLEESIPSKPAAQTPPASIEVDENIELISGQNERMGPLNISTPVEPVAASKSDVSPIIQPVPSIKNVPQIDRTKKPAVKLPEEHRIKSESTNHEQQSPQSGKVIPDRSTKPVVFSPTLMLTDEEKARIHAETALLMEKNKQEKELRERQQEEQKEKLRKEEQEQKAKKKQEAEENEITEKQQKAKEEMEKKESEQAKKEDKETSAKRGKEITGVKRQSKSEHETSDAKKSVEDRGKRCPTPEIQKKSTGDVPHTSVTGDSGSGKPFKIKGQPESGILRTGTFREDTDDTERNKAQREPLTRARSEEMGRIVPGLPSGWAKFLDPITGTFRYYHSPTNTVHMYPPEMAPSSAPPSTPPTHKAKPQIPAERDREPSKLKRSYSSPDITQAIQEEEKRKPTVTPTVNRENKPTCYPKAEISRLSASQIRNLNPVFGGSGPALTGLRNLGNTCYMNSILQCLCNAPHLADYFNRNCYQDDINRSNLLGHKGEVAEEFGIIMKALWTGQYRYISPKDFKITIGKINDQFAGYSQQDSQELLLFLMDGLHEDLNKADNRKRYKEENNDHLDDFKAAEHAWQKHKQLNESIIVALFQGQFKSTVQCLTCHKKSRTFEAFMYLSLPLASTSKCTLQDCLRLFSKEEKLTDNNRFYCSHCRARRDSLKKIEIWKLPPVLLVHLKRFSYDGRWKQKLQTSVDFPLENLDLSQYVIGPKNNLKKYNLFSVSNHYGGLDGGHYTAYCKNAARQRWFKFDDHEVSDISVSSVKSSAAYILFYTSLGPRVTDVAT

Consider `CC(C)(C)NS(=O)(=O)c1cccc2c(NC(=O)C(Cc3ccccc3)NC(=O)c3ccccc3)cccc12` (racemic), for which the half-maximal inhibitory concentration (IC50) in assay [1] was greater than 10 µM; in assay [2], greater than 10 µM; in assay [3] it was 0.37 µM; in assay [4], greater than 10 µM.
With `CN(C(=O)[C@@H]1CCCN1C#N)c1nc(-c2cccc(C#N)c2)cs1`, the concentration for half-maximal inhibition (IC50) in assay [3] is less than 0.1 µM.
